This is an account of results in ChEMBL document CHEMBL1129602, “Indole derivatives as a new class of steroid 5 alpha-reductase inhibitors” (J Med Chem, 1996).

Where “and” joins values, the source holds several entries; their conditions need not be identical. Identical values can stand only once.

A word on the IC50: it is the midpoint of a concentration-inhibition curve. Read a high IC50 as weaker potency.

For assay [1], the system named is Rattus norvegicus. In words: Percent conversion of testosterone to dihydrotestosterone in prostate of rats at 0 mg/kg of compound given perorally. It counts as functional, Prostate gland. The settings on record: route oral. An outline of the steps:
(§1)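 Rats dosed orally at 1–30 mg/kg, with controls at 0 mg/kg. Prostates removed 4 h later and homogenized. Testosterone and DHT in the homogenate measured by radioimmunoassay and expressed as % conversion of T to DHT. Mean ± SEM of four rats. Groups compared with the 0 mg/kg control by Dunnett test.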

Assay [2] deals with Rattus norvegicus. The assay is described as follows: Percent conversion of testosterone to dihydrotestosterone in prostate of rats at 10 mg/kg of compound given perorally. As to conditions: route oral. Type of assay: functional, Prostate gland. In short, it runs like this: as §1
For assay [3], the system named is Rattus norvegicus. In words: Percent conversion of testosterone to dihydrotestosterone in prostate of rats at 30 mg/kg of compound given perorally. It counts as functional, Prostate gland. The settings on record: route oral. An outline of the steps: as §1
For assay [4], the system named is Rattus norvegicus. In words: Percent conversion of testosterone to dihydrotestosterone in prostate of rats at 3 mg/kg of compound given perorally. It counts as functional, Prostate gland. The settings on record: route oral. An outline of the steps:
as §1

Assay [5] can be described thus: Compound was tested in vitro for inhibitory activity against 5-alpha reductase isozyme homogenated from transfected Namalwa. It counts as functional. In short, it runs like this:
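Homogenate of Namalwa cells transfected to express human type 2 isozyme, 40 μg cellular protein per assay. Buffer 0.1 M Na2HPO4–citrate pH 5.5 with 0.3 μM [14C]testosterone and 2 mM NADPH, across a range of drug concentrations. IC50 given as mean ± SEM of three separate experiments.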

For assay [6], the system named is Rattus norvegicus. In words: Concentration of testosterone (T) and DHT in homogenate was determined by radio immunoassay. Values are presented of Four rats, at dose mg/kg, p.o. =10. Type of assay: functional. An outline of the steps: as §1
The target of assay [7] is T1, 3-oxo-5-alpha-steroid 4-dehydrogenase 1 (Rattus norvegicus, UniProt P24008).
T1 sequence (P24008 whole entry): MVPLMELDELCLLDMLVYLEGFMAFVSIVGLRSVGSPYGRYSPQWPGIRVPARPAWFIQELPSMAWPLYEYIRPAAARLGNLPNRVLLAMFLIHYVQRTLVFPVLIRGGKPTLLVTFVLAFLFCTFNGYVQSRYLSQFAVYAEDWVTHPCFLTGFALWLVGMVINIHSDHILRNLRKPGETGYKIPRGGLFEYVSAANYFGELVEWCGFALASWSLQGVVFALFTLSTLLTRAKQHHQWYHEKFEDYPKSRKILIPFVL
The assay is described as follows: 5 alpha- reductase inhibitory activity. It counts as functional.

Assay [8] relates to Rattus norvegicus. In words: Percent conversion of testosterone to dihydrotestosterone in prostate of rats at 1 mg/kg of compound given perorally. Type of assay: functional, Prostate gland. The settings on record: route oral. In short, it runs like this:
as §1

Assay [9] deals with T2, 3-oxo-5-alpha-steroid 4-dehydrogenase 2 (Rattus norvegicus, UniProt P31214).
T2 sequence (P31214 whole entry): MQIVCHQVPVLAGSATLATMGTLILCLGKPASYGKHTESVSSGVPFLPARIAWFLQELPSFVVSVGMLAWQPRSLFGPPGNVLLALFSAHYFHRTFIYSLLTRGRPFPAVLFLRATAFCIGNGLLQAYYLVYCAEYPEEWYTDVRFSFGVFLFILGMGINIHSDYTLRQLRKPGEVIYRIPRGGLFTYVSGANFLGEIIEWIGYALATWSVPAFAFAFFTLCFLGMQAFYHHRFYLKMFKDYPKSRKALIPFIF
The assay is described as follows: Compound was tested in vitro for inhibitory activity against type 2 5-alpha reductase Isozyme homogenated from rat epididymis. It counts as functional. An outline of the steps: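 Epididymal particulates from male Wistar rats (200–300 g), pelleted at 100000g for 0.5 h. Compounds added in ethanol. Incubated 37 °C for 10 min, then stopped and extracted with ethyl acetate. Inhibition taken from [14C]DHT conversion versus a blank.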

For assay [10], the target named is T3, 3-oxo-5-alpha-steroid 4-dehydrogenase 1 (Rattus norvegicus) (UniProt P24008).
T3 sequence (whole entry): T1 sequence (P24008 whole entry)
The assay is described as follows: Inhibitory activity of compound towards 5-alpha reductase from rat =. The settings on record: 100 nM.

Take `CC/C(=C\C(=O)Nc1ccccc1OCCCC(=O)O)c1ccc2c(ccn2C(c2ccc(F)cc2)c2ccc(F)cc2)c1`: the Conversion came out at 94% in the assay on Rattus norvegicus [1], 70% in the assay with Rattus norvegicus [2], 50% with Rattus norvegicus [3] and 76% in the assay with Rattus norvegicus [4]. In assay [5], this molecule displayed a concentration for half-maximal inhibition (IC50) of 357 nM.
Regarding `CCCC(CCC)n1ccc2cc(/C(=C/C(=O)Nc3ccccc3OCCCC(=O)O)CC)ccc21`, the Conversion in the assay on Rattus norvegicus [6] was 84%; in the assay on Rattus norvegicus [1] it was 96%; with Rattus norvegicus [2] it was 84%; with Rattus norvegicus [3] it was 73%; with Rattus norvegicus [4], 87%. In addition, the half-maximal inhibitory concentration (IC50) in assay [5] was determined as 341 nM.
On to `CC/C(=C\C(=O)Nc1ccccc1OCCCC(=O)O)c1ccc2c(ccn2C(c2ccccc2)c2ccccc2)c1`, for which the IC50 in assay [7] was determined as 2.5 nM. In other words, the single-digit nanomolar range.
Turning to `CC(C)(C)NC(=O)[C@H]1CC[C@H]2[C@@H]3CC[C@H]4NC(=O)C=C[C@]4(C)[C@H]3CC[C@]12C` [FINASTERIDE], the Conversion in the assay on Rattus norvegicus [1] was determined as 84%; in the assay with Rattus norvegicus [2], 50%; in the assay with Rattus norvegicus [8] it was 64%; in the assay on Rattus norvegicus [3], 39%; in the assay with Rattus norvegicus [4], 49%. The IC50 in assay [9] is 2.1 nM; in assay [5], 0.58 nM; in assay [10], 10 nM.
In [7], `C/C(=C\C(=O)Nc1ccccc1OCCCC(=O)O)c1ccc2c(ccn2C(c2ccccc2)c2ccccc2)c1` displayed a 50% inhibitory concentration (IC50) of 5.6 nM. That is a single-digit nanomolar value.
`C/C(=C\C(=O)Nc1ccccc1OCCCC(=O)O)c1ccc2c(ccn2C(c2ccc(F)cc2)c2ccc(F)cc2)c1`: the Conversion is 98% and 93% with Rattus norvegicus [1]; 85% with Rattus norvegicus [2]; 62% in the assay with Rattus norvegicus [3]. In assay [5], this molecule came in with a concentration for half-maximal inhibition (IC50) of 215 nM.
As for `Cc1c(O[C@@H](C)c2ccc(CC(C)C)cc2)ccc(C(=O)Nc2ccccc2OCCCC(=O)O)c1C` (racemic), the Conversion in the assay on Rattus norvegicus [1] amounted to 91%; in the assay with Rattus norvegicus [2] it was 56%; with Rattus norvegicus [8], 82%; in the assay on Rattus norvegicus [3], 54%; with Rattus norvegicus [4], 88%. Moreover, the 50% inhibitory concentration (IC50) in [5] worked out at 78.7 nM.
